Source: ChEMBL document CHEMBL4428077, “Synthesis and Biological Evaluation of N-((1-(4-(Sulfonyl)piperazin-1-yl)cycloalkyl)methyl)benzamide Inhibitors of Glycine Transporter-1” (J Med Chem, 2016)

Key:
[1] = Drug level in Sprague-Dawley rat brain at 1 mg/kg, po measured 2 hrs post dose by LC-MS/MS analysis; assay type: ADME, organism-based; conditions: read-out: Drug uptake
Summary of the method: (§1)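 Drug-naive Sprague−Dawley rats (n = 4−5/group) were dosed orally once in 5% Solutol plus 20% Captisol in 25 mM PBS, pH 2, and euthanized 2 h later by CO₂. CSF was drawn from the cisterna magna. Drug was measured in CSF, brain and plasma; data as mean ± SEM.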

Rattus norvegicus [2] = experiment: In vivo inhibition of glycine transporter-1 in Sprague-Dawley rat assessed as CSF glycine level at 10 mg/kg, po measured 2 hrs post dose by LC-MS/MS analysis relative to control; assay type: functional; parameters: scale not given: the % may be the effect or the level left
Summary of the method: (§2)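 Drug-naive adult male Sprague-Dawley rats, n = 4-5 per group, given a single oral dose of 0.4, 1.5, 4.7 or 15.7 μmol/kg. Vehicle was 5% Solutol + 10% Captisol in 25 mM PBS, pH 2. At 2 h, rats were killed by CO₂. CSF (50-100 μL) was taken from the cisterna magna, and brain and plasma were also collected. Glycine was measured by LC-MS/MS against a deuterated-glycine internal standard. Results given as % vehicle control (vehicle 30 min post-dose), mean ± SEM. Two-way ANOVA with Tukey test.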

[3] = Metabolic stability in human liver microsomes assessed as parent compound remaining at 3 uM incubated for 15 mins by LC-MS analysis; assay type: ADME, Microsome
Summary of the method: (§3)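 Liver microsomes incubated with compound at 3 μM for 15 min. Parent compound remaining was quantified by LC-MS.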

[4] = Drug level in Sprague-Dawley rat CSF at 1 mg/kg, po measured 2 hrs post dose by LC-MS/MS analysis; assay type: ADME, organism-based, Cerebrospinal fluid; conditions: read-out: Drug uptake; summary of the method: as §1
[5] = Drug level in Sprague-Dawley rat CSF at 0.3 mg/kg, po measured 2 hrs post dose by LC-MS/MS analysis; assay type: ADME, organism-based, Cerebrospinal fluid; conditions: read-out: Drug uptake; summary of the method: as §1
Rattus norvegicus [6] = experiment: In vivo inhibition of glycine transporter-1 in Sprague-Dawley rat assessed as CSF glycine level at 3 mg/kg, po measured 2 hrs post dose by LC-MS/MS analysis relative to control; assay type: functional; parameters: scale not given: the % may be the effect or the level left; summary of the method: as §2
[7] = Metabolic stability in rat liver microsomes assessed as parent compound remaining at 3 uM incubated for 15 mins by LC-MS analysis; assay type: ADME, Microsome; conditions: liver microsomes, read-out: Stability; summary of the method: as §3
[8] = molecular target: T1, Sodium- and chloride-dependent glycine transporter 1 (Homo sapiens, UniProt P48067); experiment: Inhibition of glycine transporter-1B in human JAR cells assessed as reduction in [14C]glycine uptake preincubated for 10 mins followed by [14C]glycine addition measured after 3 hrs by scintillation proximity assay; assay type: cell-based
T1 sequence (P48067 whole entry): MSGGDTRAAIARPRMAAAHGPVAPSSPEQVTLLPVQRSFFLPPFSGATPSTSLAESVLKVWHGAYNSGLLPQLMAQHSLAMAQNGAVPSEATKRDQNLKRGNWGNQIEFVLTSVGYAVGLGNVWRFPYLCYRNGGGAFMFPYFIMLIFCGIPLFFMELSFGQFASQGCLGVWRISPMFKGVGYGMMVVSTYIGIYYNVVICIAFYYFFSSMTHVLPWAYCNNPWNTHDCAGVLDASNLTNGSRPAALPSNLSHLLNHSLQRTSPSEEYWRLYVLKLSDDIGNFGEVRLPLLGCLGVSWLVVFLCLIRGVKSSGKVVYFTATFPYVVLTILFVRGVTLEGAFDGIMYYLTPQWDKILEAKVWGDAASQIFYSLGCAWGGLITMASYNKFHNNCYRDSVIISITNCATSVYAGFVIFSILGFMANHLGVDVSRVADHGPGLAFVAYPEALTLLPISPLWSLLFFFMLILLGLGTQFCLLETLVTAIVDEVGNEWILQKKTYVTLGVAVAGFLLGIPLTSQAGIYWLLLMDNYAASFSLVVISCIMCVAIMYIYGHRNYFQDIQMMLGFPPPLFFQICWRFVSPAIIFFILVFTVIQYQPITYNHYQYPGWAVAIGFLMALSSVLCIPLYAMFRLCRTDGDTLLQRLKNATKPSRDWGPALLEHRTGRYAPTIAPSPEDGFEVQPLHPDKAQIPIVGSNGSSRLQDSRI
Summary of the method: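 Whole-cell SPA in JAR cells, which endogenously express hGlyT-1b. Cells (50,000 per well) were attached overnight in RPMI/10% FBS at 37 °C, 5% CO₂. [¹⁴C]glycine was then added and incubated 3 h at 37 °C. The assay window was set with unlabeled glycine. A reference standard ran on each plate. IC₅₀ values are means of n ≥ 2.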

[9] = Drug level in Sprague-Dawley rat plasma at 3 mg/kg, po measured 2 hrs post dose by LC-MS/MS analysis; assay type: ADME, organism-based; summary of the method: as §1
[10] = Drug level in Sprague-Dawley rat CSF at 10 mg/kg, po measured 2 hrs post dose by LC-MS/MS analysis; assay type: ADME, organism-based, Cerebrospinal fluid; conditions: read-out: Drug uptake; summary of the method: as §1
[11] = Drug level in Sprague-Dawley rat plasma at 0.3 mg/kg, po measured 2 hrs post dose by LC-MS/MS analysis; assay type: ADME, organism-based; summary of the method: as §1
[12] = Thermodynamic solubility in pH 7.4 PBS by shake flask method; assay type: physicochemical; conditions: read-out: Therm_solubility
Summary of the method: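 Thermodynamic shake-flask solubility in PBS, pH 7.4.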

[13] = Drug level in Sprague-Dawley rat brain at 0.3 mg/kg, po measured 2 hrs post dose by LC-MS/MS analysis; assay type: ADME, organism-based; conditions: read-out: Drug uptake; summary of the method: as §1
[14] = Drug level in Sprague-Dawley rat plasma at 1 mg/kg, po measured 2 hrs post dose by LC-MS/MS analysis; assay type: ADME, organism-based; summary of the method: as §1
[15] = Drug level in Sprague-Dawley rat CSF at 3 mg/kg, po measured 2 hrs post dose by LC-MS/MS analysis; assay type: ADME, organism-based, Cerebrospinal fluid; conditions: read-out: Drug uptake; summary of the method: as §1
[16] = Drug level in Sprague-Dawley rat brain at 10 mg/kg, po measured 2 hrs post dose by LC-MS/MS analysis; assay type: ADME, organism-based; conditions: read-out: Drug uptake; summary of the method: as §1
[17] = Drug level in Sprague-Dawley rat plasma at 10 mg/kg, po measured 2 hrs post dose by LC-MS/MS analysis; assay type: ADME, organism-based; summary of the method: as §1
[18] = Drug level in Sprague-Dawley rat brain at 3 mg/kg, po measured 2 hrs post dose by LC-MS/MS analysis; assay type: ADME, organism-based; conditions: read-out: Drug uptake; summary of the method: as §1
Rattus norvegicus [19] = experiment: In vivo inhibition of glycine transporter-1 in Sprague-Dawley rat assessed as CSF glycine level at 0.3 mg/kg, po measured 2 hrs post dose by LC-MS/MS analysis relative to control; assay type: functional; parameters: scale not given: the % may be the effect or the level left; summary of the method: as §2
Rattus norvegicus [20] = experiment: In vivo inhibition of glycine transporter-1 in Sprague-Dawley rat assessed as CSF glycine level at 1 mg/kg, po measured 2 hrs post dose by LC-MS/MS analysis relative to control; assay type: functional; parameters: scale not given: the % may be the effect or the level left; summary of the method: as §2
[21] = Drug level in cynomolgus monkey CSF at 10 mg/kg, po measured at 24 hrs post dose by LC-MS/MS analysis; assay type: ADME, organism-based, Macaca fascicularis, Cerebrospinal fluid; conditions: read-out: Drug uptake
Summary of the method: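 Cynomolgus monkeys (n = 3/group) fitted with subcutaneous CSF ports were dosed orally at 0.4−15.7 μmol/kg in 5% Solutol plus 20% Captisol in 25 mM PBS, pH 2. CSF (about 0.30 mL) and blood were sampled predose and at 0.5, 1, 2, 3, 4, 8, 12 and 24 h. Quantitation limit 1.0 ng/mL; mean ± SD.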

Compound	concentration at 2 h [1] [nM]	Activity (Rattus norvegicus [2]) [%]	concentration at 2 h [4] [nM]	concentration at 2 h [5]	Activity (Rattus norvegicus [6]) [%]	remaining at 0.25 h, 3 µM [7] [%]	IC50 [8] [nM]	concentration at 2 h [9] [nM]	concentration at 2 h [10] [nM]	concentration at 2 h [11] [nM]	solubility thermodynamic [12] [µM]	concentration at 2 h [13] [nM]	concentration at 2 h [14] [nM]	concentration at 2 h [15] [nM]	concentration at 2 h [16] [nM]	concentration at 2 h [17] [nM]	concentration at 2 h [18] [nM]	Activity (Rattus norvegicus [19]) [%]	Activity (Rattus norvegicus [20]) [%]	also measured
Cl.Cn1cc(S(=O)(=O)N2CCN(C3(CNC(=O)c4ccc(C(F)(F)F)cc4Cl)CCC(F)(F)CC3)CC2)nn1	13.1	306.4	3.7	2.7 nM	251.8	85	0.671	204	7.5	18	9.9	7.5	76.9	4	64.9	432	39.2	106.6	166	remaining at 0.25 h, 3 µM ([3]; liver microsomes, read-out: Stability): 60%
CC(NC(=O)c1ccc(C(F)(F)F)cc1Cl)C1(N2CCN(S(=O)(=O)c3cn(C)nn3)CC2)CCC(F)(F)CC1.Cl (single isomer, unassigned; (+))	3.6	326.4	0.1	< 1 ng/mL	160.5	76	1.06	52.2	1.7	3.2	22.2	3.2	11.4	0.5	32.2	318	12.5	100.4	119.3	Stability ([3]; microsomes, 0.25 h, 3 µM): 74%; concentration at 24 h [21]: 1.2 ng/mL
